The term ED50 denotes the midpoint of the dose-response relation.

The source made the active and inactive calls. The rule behind the calls is not given here.

The test system of data set [1] is Rhesus monkey. The experiment in a line: Toxicity in monkey assessed as head tremor at 10 mg/kg. To be noted: in vivo. Details: dose 10 mg/kg. It is filed as organism-based, Macaca mulatta.
Data set [2] relates to Rhesus monkey. In words: Physical dependence capacity in monkey assessed as single dose suppression of morphine withdrawal syndrome at 2.5 to 10 mg/kg. It is filed as ADME, organism-based, Macaca mulatta. Details: dose 2.5-10 mg/kg. To be noted: in vivo.
For data set [3], the system named is Mus musculus. The experiment in a line: Analgesic activity in po dosed mouse by Nilsen assay. It counts as functional. In short, it runs like this:
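Mouse analgesia by the Nilsen test with oral dosing. The ED50 is reported in mg/kg with confidence limits in parentheses.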

Data set [4] relates to Mus musculus. The experiment in a line: Analgesic activity in sc dosed mouse by Nilsen assay. It is filed as functional.
Data set [5] concerns Mus musculus. The experiment in a line: Analgesic activity in sc dosed mouse by Eddy hot-plate assay. It is filed as functional. (In hot-plate and tail-flick tests a longer latency is read as antinociception.)
Data set [6] concerns Rhesus monkey. The experiment in a line: Physical dependence capacity in monkey assessed as single dose suppression of morphine withdrawal syndrome at 1 to 16 mg/kg. It counts as ADME, organism-based, Macaca mulatta. Set-up: dose 1-16 mg/kg. The note with it: in vivo.
In data set [7] the test system is Rhesus monkey. In words: Toxicity in monkey assessed as gazing behavior at 10 mg/kg. Details: dose 10 mg/kg. To be noted: in vivo. It is filed as organism-based, Macaca mulatta.
Data set [8] concerns Rhesus monkey. The experiment in a line: Toxicity in monkey assessed as vomiting at 1 to 4 mg/kg for 24 hrs. Details: dose 1-4 mg/kg. To be noted: in vivo. It counts as organism-based, Macaca mulatta.
Data set [9] concerns Mus musculus. The experiment in a line: Toxicity in mouse at 50 mg/kg, sc. It counts as organism-based. Set-up: dose 50 mg/kg, route subcutaneous. To be noted: in vivo.
Data set [10] relates to Rhesus monkey. The experiment in a line: Toxicity in monkey assessed as depression at 1 to 16 mg/kg for 24 hrs. It counts as organism-based, Macaca mulatta. Set-up: dose 1-16 mg/kg. The note with it: in vivo.
The subject of data set [11] is Rhesus monkey. The experiment in a line: Toxicity in monkey assessed as severe retching at 1 to 4 mg/kg for 24 hrs. It counts as organism-based, Macaca mulatta. To be noted: in vivo. Details: dose 1-4 mg/kg.
In data set [12] the test system is Rhesus monkey. In words: Toxicity in monkey at 16 mg/kg. It counts as organism-based, Macaca mulatta. Details: dose 16 mg/kg. To be noted: in vivo.
Data set [13] deals with Rhesus monkey. The experiment in a line: Physical dependence capacity in monkey assessed as precipitation of morphine withdrawal syndrome at 0.5 to 16 mg/kg. It counts as ADME, organism-based, Macaca mulatta. Set-up: dose 0.5-16 mg/kg. The note with it: in vivo.
Data set [14] deals with Mus musculus. The experiment in a line: Toxicity in mouse at 16 mg/kg, sc. It counts as organism-based. Details: dose 16 mg/kg, route subcutaneous. The note with it: in vivo.
The subject of data set [15] is Rhesus monkey. In words: Toxicity in monkey assessed as increase spontaneous movement at 10 mg/kg for 1 to 2 hrs. Details: dose 10 mg/kg. The note with it: in vivo. It is filed as organism-based, Macaca mulatta.
In data set [16] the test system is Rhesus monkey. The experiment in a line: Toxicity in monkey assessed as pupil dilation at 10 mg/kg for 1 to 2 hrs. It is filed as organism-based, Macaca mulatta. Set-up: dose 10 mg/kg. The note with it: in vivo.
Data set [17] relates to Rhesus monkey. In words: Toxicity in monkey assessed as apprehensive behavior at 10 mg/kg for 1 to 2 hrs. It is filed as organism-based, Macaca mulatta. Details: dose 10 mg/kg. The note with it: in vivo.
Data set [18] has as its system Mus musculus. In words: Toxicity in mouse at 20 to 40 mg/kg, sc. It counts as organism-based. Details: dose 20-40 mg/kg, route subcutaneous. The note with it: in vivo.
The test system of data set [19] is Rhesus monkey. In words: Toxicity in monkey assessed as piloerection at 10 mg/kg for 1 to 2 hrs. It is filed as organism-based, Macaca mulatta. Details: dose 10 mg/kg. To be noted: in vivo.
Data set [20] deals with Rhesus monkey. The experiment in a line: Physical dependence capacity in monkey assessed as single dose suppression of morphine withdrawal syndrome at 5 to 10 mg/kg. Details: dose 5-10 mg/kg. It is filed as ADME, organism-based, Macaca mulatta. The note with it: in vivo.
Data set [21] has as its system Rhesus monkey. The experiment in a line: Toxicity in monkey assessed as restlessness at 10 mg/kg for 1 to 2 hrs. Set-up: dose 10 mg/kg. It counts as organism-based, Macaca mulatta. The note with it: in vivo.
The subject of data set [22] is Rhesus monkey. In words: Toxicity in monkey at 0.5 to 16 mg/kg. It counts as organism-based, Macaca mulatta. Details: dose 0.5-16 mg/kg. To be noted: in vivo.
The subject of data set [23] is Rhesus monkey. The experiment in a line: Toxicity in monkey assessed as irritable behavior at 10 mg/kg for 1 to 2 hrs. It counts as organism-based, Macaca mulatta. Set-up: dose 10 mg/kg. To be noted: in vivo.
The test system of data set [24] is Rhesus monkey. The experiment in a line: Physical dependence capacity in monkey assessed as single dose suppression of morphine withdrawal syndrome at 0.5 to 16 mg/kg. Set-up: dose 0.5-16 mg/kg. To be noted: in vivo. It counts as ADME, organism-based, Macaca mulatta.
The test system of data set [25] is Rhesus monkey. The experiment in a line: Physical dependence capacity in monkey assessed as precipitation of morphine withdrawal syndrome at 5 to 10 mg/kg. It counts as ADME, organism-based, Macaca mulatta. Set-up: dose 5-10 mg/kg. The note with it: in vivo.
In data set [26] the test system is Rhesus monkey. The experiment in a line: Toxicity in monkey assessed as muscle rigidity at 10 mg/kg for 1 to 2 hrs. To be noted: in vivo. Set-up: dose 10 mg/kg. It is filed as organism-based, Macaca mulatta, Muscle tissue.
The subject of data set [27] is Rhesus monkey. In words: Physical dependence capacity in monkey assessed as precipitation of morphine-induced abstinence at 10 mg/kg. It is filed as ADME, organism-based, Macaca mulatta. To be noted: in vivo. Details: dose 10 mg/kg.
Data set [28] concerns Rhesus monkey. The experiment in a line: Toxicity in monkey assessed as tremors at 10 mg/kg for 1 to 2 hrs. It counts as organism-based, Macaca mulatta. Details: dose 10 mg/kg. To be noted: in vivo.
In data set [29] the test system is Rhesus monkey. The experiment in a line: Physical dependence capacity in monkey assessed as precipitation of morphine-induced abstinence at 0.5 to 16 mg/kg. It counts as ADME, organism-based, Macaca mulatta. Details: dose 0.5-16 mg/kg. The note with it: in vivo.
Data set [30] concerns Mus musculus. The experiment in a line: Analgesic activity mouse at 20 to 40 mg/kg, sc by Eddy hot-plate assay. It counts as functional, organism-based. The procedure, abridged:
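Mouse analgesia by the Eddy hot-plate assay with subcutaneous injection. The ED50 is expressed with 95% SE limits.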

Data set [31] deals with Rhesus monkey. The experiment in a line: Toxicity in monkey assessed as myoclonic jerks at 6 mg/kg, sc. Set-up: dose 6 mg/kg, route subcutaneous. To be noted: in vivo. It counts as organism-based, Macaca mulatta.
The mark [32] stands for this setting: Mus musculus, sc, read-out: ED50.

In the case of `CCC[C@@H]1[C@H]2Cc3ccc(O)cc3[C@]1(C)CCN2C.Cl`, the Activity entry in the data set with Rhesus monkey [1] is listed as “Toxic”; with Rhesus monkey [2], “Non-toxic”; in the data set with Rhesus monkey [6], “Toxic”; with Rhesus monkey [7] it was “Toxic”; with Rhesus monkey [8], “Toxic”; in the data set with Mus musculus [9] it was “Toxic”. In addition, the Activity entry in the data set with Rhesus monkey [10] and in the data set with Rhesus monkey [11] was “Toxic” in each case. The 50% effective dose (ED50) in the data set with Mus musculus [3] was 7.26 mg/kg; in the data set on Mus musculus [4], 0.35 mg/kg; in the data set with Mus musculus [5] it was 0.3 mg/kg.

For the molecule `C=CCN1CC[C@]23c4c5ccc(O)c4O[C@H]2[C@@H](O)C=C[C@H]3[C@H]1C5.Cl` [NALORPHINE HYDROCHLORIDE], the 50% effective dose (ED50) in the data set on Mus musculus [4] (setting [32]) is 4.8 mg/kg; with Mus musculus [5] (setting [32]), 36.4 mg/kg.

On to `CN1CC[C@]23c4c5ccc(O)c4O[C@H]2[C@@H](O)C=C[C@H]3[C@H]1C5.Cl` [MORPHINE HYDROCHLORIDE], for which the median effective dose (ED50) came to 0.8 mg/kg in the data set on Mus musculus [4] (setting [32]) and 1.2 mg/kg in the data set on Mus musculus [5] (setting [32]).

As for `CCC[C@@H]1[C@H]2Cc3ccc(O)cc3[C@]1(C)CCN2C.Cl` (racemic), the Activity entry with Rhesus monkey [12], with Rhesus monkey [13] and in the data set on Mus musculus [14] was “Non-toxic” in each case. In addition, the median effective dose (ED50) in the data set with Mus musculus [4] (setting [32]) was 0.35 mg/kg; in the data set with Mus musculus [5], 0.64 mg/kg.

Consider `CCC[C@H]1[C@H]2Cc3ccc(O)cc3[C@]1(C)CCN2C.O=C(O)C(O)c1ccccc1`, for which the Activity entry is “Toxic” in the data set with Rhesus monkey [15]; “Toxic” in the data set with Rhesus monkey [16]; “Toxic” in the data set on Rhesus monkey [17]; “Toxic” in the data set on Mus musculus [18]; “Toxic” with Rhesus monkey [19]; “Non-toxic” in the data set with Rhesus monkey [20]. In addition, the Activity entry is “Toxic” with Rhesus monkey [21]; “Non-toxic” in the data set with Rhesus monkey [22]; “Toxic” in the data set on Rhesus monkey [23]; “Non-toxic” with Rhesus monkey [24]; “Non-toxic” with Rhesus monkey [25]; “Toxic” in the data set with Rhesus monkey [26]. The Activity entry in the data set on Rhesus monkey [27] is “Non-toxic”; in the data set with Rhesus monkey [28], “Toxic”; in the data set on Rhesus monkey [29], “Non-toxic”. For the same molecule, the ED50 with Mus musculus [4] (setting [32]) came out at 1.2 mg/kg; in the data set on Mus musculus [5] (setting [32]) it was 1.1 mg/kg.

Take `CCC[C@H]1[C@H]2Cc3ccc(O)cc3[C@]1(C)CCN2C` [listing 1 of 2 here]: in the data set with Mus musculus [30], the outcome was inactive.

Regarding `CCC[C@H]1[C@H]2Cc3ccc(O)cc3[C@]1(C)CCN2C` [listing 2 of 2 here], the 50% effective dose (ED50) in the data set with Mus musculus [4] (setting [32]) was 1.8 mg/kg; in the data set on Mus musculus [5] (setting [32]) it was 1.61 mg/kg. The Activity entry in the data set on Rhesus monkey [31] is “Toxic”.

Molecule `COc1ccc2c3c1O[C@H]1C(=O)CC[C@@]4(O)[C@@H](C2)N(C)CC[C@]314` [OXYCODONE] displayed an ED50 in the data set with Mus musculus [3] of 1.3 mg/kg.

Take `COc1ccc2c3c1O[C@H]1[C@@H](O)C=C[C@H]4[C@@H](C2)N(C)CC[C@@]341` [CODEINE]: in the data set with Mus musculus [3], the ED50 was found to be 21.4 mg/kg.

(Values after ChEMBL document CHEMBL3272274, “Optical resolution of (+/-)-2,5-dimethyl-2'-hydroxy-9alpha- and -9beta-propyl-6,7-benzomorphans and their pharmacological properties” (J Med Chem, 1976).)
